Measured values taken from ChEMBL document CHEMBL4190270, “Novel 4-arylaminoquinazoline derivatives with (E)-propen-1-yl moiety as potent EGFR inhibitors with enhanced antiproliferative activities against tumor cells” (Eur J Med Chem, 2017).
The source made the active and inactive calls. No cut-off for these calls is given here.

Key:
A549 [1] = assay: Antiproliferative activity against human A549 cells harboring wild type EGFR/K-Ras mutant after 72 hrs by MTT assay; assay type: functional, cell-based; conditions: A549, 72 h
SW480 = assay: Antiproliferative activity against human SW480 cells harboring wild type EGFR after 72 hrs by MTT assay; assay type: functional, cell-based; conditions: SW480, 72 h
A-431 = assay: Antiproliferative activity against human A431 cells harboring wild type EGFR after 72 hrs by MTT assay; assay type: functional, cell-based; conditions: A-431, 72 h
Procedure, shortened: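 Cells grown in DMEM or 1640 with 10% FBS, penicillin/streptomycin and 2 mM L-glutamine, plated in 96 wells for 24 h at 37 °C under 5% CO2. Exposed to compound as an 8-point series, or to 0.5% DMSO, for 72 h. Then MTT (5 mg/ml) for 4 h, formazan dissolved in DMSO, absorbance read at 570 nm (630 nm reference). IC50 by nonlinear regression; mean ± SD of at least three independent experiments.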

NCI-H1975 = assay: Antiproliferative activity against human NCI-H1975 cells harboring EGFR L858R/T790M mutant after 72 hrs by MTT assay; assay type: functional, cell-based; conditions: NCI-H1975, 72 h
A549 [2] = assay: Effect on total AKT protein expression in human A549 cells at 1 to 25 uM preincubated for 2 hrs followed by EGF stimulation for 10 mins by Western blot analysis; assay type: ADME, cell-based; conditions: a549, 10 min
Procedure, shortened: (§1)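 Cells grown in 6-well plates with 10% FBS to 90% confluence, then serum-starved 24 h. Exposed to a dose range of compound, or to 25 μM reference drug, for 2 h, then stimulated with 50 ng/mL EGF for 10 min at 37 °C. Lysed in RIPA with protease/phosphatase inhibitors. 20 µg protein run on 10% SDS-PAGE, transferred to PVDF, blocked with 5% milk, immunoblotted and detected by ECL.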

[3] = molecular target: T1, Epidermal growth factor receptor (Homo sapiens, UniProt P00533); assay: Inhibition of EGFR in human A549 cells assessed as reduction in EGF-induced Akt phosphorylation at S473 residue at 5 uM preincubated for 2 hrs followed by EGF stimulation for 10 mins by Western blot analysis; assay type: cell-based; procedure, shortened: as §1
[4] = molecular target: T1, Epidermal growth factor receptor; conditions: A549, at 25 µM
[5] = molecular target: T1, Epidermal growth factor receptor; assay: Inhibition of EGF-induced EGFR phosphorylation at Y1086-residue in human A549 cells at 5 uM preincubated for 2 hrs followed by EGF stimulation for 10 mins by Western blot analysis; assay type: cell-based; procedure, shortened: as §1
[6] = molecular target: T1, Epidermal growth factor receptor; conditions: A549, at 25 µM; remark: listed apart in the source
[7] = molecular target: T1, Epidermal growth factor receptor; conditions: A549, at 25 µM; remark: listed apart in the source
A549 [8] = assay: Effect on total EGFR protein expression in human A549 cells at 1 to 25 uM preincubated for 2 hrs followed by EGF stimulation for 10 mins by Western blot analysis; assay type: ADME, cell-based; conditions: a549, 10 min; procedure, shortened: as §1
[9] = molecular target: T1, Epidermal growth factor receptor; assay type: cell-based, HEK293
[10] = molecular target: T1, Epidermal growth factor receptor; conditions: A549, at 25 µM; remark: listed apart in the source
[11] = system: Epidermal growth factor receptor (Homo sapiens), P00533 [L858R,T790M]; assay: Inhibition of EGFR L858R/T790M double mutant in human NCI-H1975 cells assessed as reduction in EGF-induced Akt phosphorylation at Ser473 residue at 25 uM preincubated for 2 hrs followed by EGF stimulation for 10 mins by Western blot analysis; assay type: cell-based; procedure, shortened: as §1
[12] = molecular target: T1, Epidermal growth factor receptor; assay: Inhibition of EGFR in human A549 cells assessed as reduction in EGF-induced STAT3 phosphorylation at 1 to 25 uM preincubated for 2 hrs followed by EGF stimulation for 10 mins by Western blot analysis; assay type: cell-based; procedure, shortened: as §1
[13] = molecular target: T1, Epidermal growth factor receptor; assay: Inhibition of EGFR in human A549 cells assessed as reduction in EGF-induced ERK1/2 phosphorylation at T202/Y204 residues at 5 uM preincubated for 2 hrs followed by EGF stimulation for 10 mins by Western blot analysis; assay type: cell-based; procedure, shortened: as §1
A549 [14] = assay: Effect on total ERK1/2 protein expression in human A549 cells at 1 to 25 uM preincubated for 2 hrs followed by EGF stimulation for 10 mins by Western blot analysis; assay type: ADME, cell-based; conditions: a549, 10 min; procedure, shortened: as §1
[15] = system: Epidermal growth factor receptor (Homo sapiens), P00533 [L858R,T790M]; assay: Inhibition of EGF-induced EGFR L858R/T790M double mutant phosphorylation at Tyr-residue in human NCI-H1975 cells preincubated for 2 hrs followed by EGF stimulation for 10 mins by Western blot analysis; assay type: cell-based; procedure, shortened: as §1
[16] = molecular target: T1, Epidermal growth factor receptor; conditions: A549, at 25 µM; remark: listed apart in the source
[17] = system: Epidermal growth factor receptor (Homo sapiens), P00533 [L858R,T790M]; assay: Inhibition of EGF-induced EGFR L858R/T790M double mutant phosphorylation at Y992-residue in human NCI-H1975 cells preincubated for 2 hrs followed by EGF stimulation for 10 mins by Western blot analysis; assay type: cell-based; procedure, shortened: as §1
[18] = system: Epidermal growth factor receptor (Homo sapiens), P00533 [L858R,T790M]; assay: Inhibition of EGF-induced EGFR L858R/T790M double mutant phosphorylation at Y1068-residue in human NCI-H1975 cells preincubated for 2 hrs followed by EGF stimulation for 10 mins by Western blot analysis; assay type: cell-based; procedure, shortened: as §1
[19] = molecular target: T1, Epidermal growth factor receptor; assay: Inhibition of EGF-induced EGFR phosphorylation at Y992-residue in human A549 cells at 5 uM preincubated for 2 hrs followed by EGF stimulation for 10 mins by Western blot analysis; assay type: cell-based; procedure, shortened: as §1
[20] = system: Epidermal growth factor receptor (Homo sapiens), P00533 [L858R,T790M]; conditions: NCI-H1975, at 25 µM
[21] = system: Epidermal growth factor receptor (Homo sapiens), P00533 [L858R,T790M]; assay: Inhibition of EGFR L858R/T790M double mutant in human NCI-H1975 cells assessed as reduction in EGF-induced ERK1/2 phosphorylation at T202/Y204 residues at 25 uM preincubated for 2 hrs followed by EGF stimulation for 10 mins by Western blot analysis; assay type: cell-based; procedure, shortened: as §1
[22] = molecular target: T1, Epidermal growth factor receptor; assay: Inhibition of EGF-induced EGFR phosphorylation at Tyr-residue in human A549 cells at 5 uM preincubated for 2 hrs followed by EGF stimulation for 10 mins by Western blot analysis; assay type: cell-based; procedure, shortened: as §1

T1 sequence (P00533 whole entry): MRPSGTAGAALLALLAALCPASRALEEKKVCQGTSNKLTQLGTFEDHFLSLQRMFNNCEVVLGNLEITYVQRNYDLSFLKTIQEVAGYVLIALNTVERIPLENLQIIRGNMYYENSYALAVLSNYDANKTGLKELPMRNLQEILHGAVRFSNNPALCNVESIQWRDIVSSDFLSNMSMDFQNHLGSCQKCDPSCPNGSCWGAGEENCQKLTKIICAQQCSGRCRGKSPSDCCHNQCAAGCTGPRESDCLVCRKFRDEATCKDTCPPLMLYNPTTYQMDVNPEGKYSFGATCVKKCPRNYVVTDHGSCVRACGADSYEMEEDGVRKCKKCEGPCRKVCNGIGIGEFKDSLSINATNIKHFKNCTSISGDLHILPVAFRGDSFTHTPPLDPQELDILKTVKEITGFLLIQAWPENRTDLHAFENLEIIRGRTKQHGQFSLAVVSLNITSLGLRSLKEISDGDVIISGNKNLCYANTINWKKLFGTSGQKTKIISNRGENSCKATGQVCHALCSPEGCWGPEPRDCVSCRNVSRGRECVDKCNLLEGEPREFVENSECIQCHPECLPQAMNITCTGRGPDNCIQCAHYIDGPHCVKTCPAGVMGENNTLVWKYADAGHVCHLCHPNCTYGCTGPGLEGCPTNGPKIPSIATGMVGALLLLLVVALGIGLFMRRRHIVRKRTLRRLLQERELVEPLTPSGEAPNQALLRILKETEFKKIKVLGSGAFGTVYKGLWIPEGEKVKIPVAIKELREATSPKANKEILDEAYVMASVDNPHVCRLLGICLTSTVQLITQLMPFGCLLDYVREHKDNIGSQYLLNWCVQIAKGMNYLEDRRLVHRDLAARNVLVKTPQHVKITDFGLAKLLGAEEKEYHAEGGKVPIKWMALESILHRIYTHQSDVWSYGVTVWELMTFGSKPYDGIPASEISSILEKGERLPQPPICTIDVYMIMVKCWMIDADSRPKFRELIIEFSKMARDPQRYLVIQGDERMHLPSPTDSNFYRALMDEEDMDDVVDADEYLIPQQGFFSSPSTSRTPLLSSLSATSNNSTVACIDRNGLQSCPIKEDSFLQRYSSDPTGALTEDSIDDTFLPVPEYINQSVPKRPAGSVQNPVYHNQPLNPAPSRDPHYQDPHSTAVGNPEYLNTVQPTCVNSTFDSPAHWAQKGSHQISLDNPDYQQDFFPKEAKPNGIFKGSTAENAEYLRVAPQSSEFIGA
Chain of Epidermal growth factor receptor (Homo sapiens), P00533 [L858R,T790M] (P00533 whole entry T790M/L858R, looked up): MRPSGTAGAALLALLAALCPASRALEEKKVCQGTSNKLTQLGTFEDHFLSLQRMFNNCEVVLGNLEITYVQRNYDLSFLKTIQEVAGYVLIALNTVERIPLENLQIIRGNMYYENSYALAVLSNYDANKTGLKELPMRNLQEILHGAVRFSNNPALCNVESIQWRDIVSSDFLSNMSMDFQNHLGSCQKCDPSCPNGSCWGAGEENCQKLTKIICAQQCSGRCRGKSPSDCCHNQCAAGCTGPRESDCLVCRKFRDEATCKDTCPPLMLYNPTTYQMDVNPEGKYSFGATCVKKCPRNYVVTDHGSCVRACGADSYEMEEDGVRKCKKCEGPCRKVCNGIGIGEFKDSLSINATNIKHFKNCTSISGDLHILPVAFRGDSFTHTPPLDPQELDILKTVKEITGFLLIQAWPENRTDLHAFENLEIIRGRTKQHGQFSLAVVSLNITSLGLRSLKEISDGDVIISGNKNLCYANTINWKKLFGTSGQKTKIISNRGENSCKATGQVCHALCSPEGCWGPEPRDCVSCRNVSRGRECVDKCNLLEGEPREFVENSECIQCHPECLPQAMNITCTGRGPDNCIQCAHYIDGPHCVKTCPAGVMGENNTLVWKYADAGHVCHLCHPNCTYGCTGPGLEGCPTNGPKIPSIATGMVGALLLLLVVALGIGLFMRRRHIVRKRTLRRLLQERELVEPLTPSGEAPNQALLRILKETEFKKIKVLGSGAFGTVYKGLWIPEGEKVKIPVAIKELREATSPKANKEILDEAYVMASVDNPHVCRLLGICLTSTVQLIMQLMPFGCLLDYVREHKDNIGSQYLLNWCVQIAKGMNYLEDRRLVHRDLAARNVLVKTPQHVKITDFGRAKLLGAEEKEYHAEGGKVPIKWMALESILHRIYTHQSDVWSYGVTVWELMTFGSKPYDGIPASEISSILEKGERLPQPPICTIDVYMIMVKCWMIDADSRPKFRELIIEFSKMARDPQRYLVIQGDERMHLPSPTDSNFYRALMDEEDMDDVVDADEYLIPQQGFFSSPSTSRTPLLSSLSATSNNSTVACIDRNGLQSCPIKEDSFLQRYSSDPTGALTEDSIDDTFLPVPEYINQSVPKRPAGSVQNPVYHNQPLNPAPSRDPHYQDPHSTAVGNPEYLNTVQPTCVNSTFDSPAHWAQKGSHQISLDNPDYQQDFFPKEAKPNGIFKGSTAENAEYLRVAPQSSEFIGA

C/C=C/c1ccc(Nc2ncnc3ccc(-c4ccc(CNCCS(C)(=O)=O)o4)cc23)cc1
IC50 (A549 [1]): 84.5 µM
IC50 (SW480): 56.3 µM
IC50 (A-431): 37.6 µM
IC50 (NCI-H1975): > 100 µM

CS(=O)(=O)CCNCc1ccc(-c2ccc3ncnc(Nc4ccc(OCc5cccc(F)c5)c(Cl)c4)c3c2)o1 [LAPATINIB]
IC50 (NCI-H1975): 9.08 µM

C/C=C/c1ccc(Nc2ncnc3ccc(OCCN4CCOCC4)cc23)cc1
IC50 (A549 [1]): 85.3 µM
IC50 (SW480): 62.6 µM
IC50 (A-431): 57.7 µM
IC50 (NCI-H1975): > 100 µM

C/C=C/c1ccc(Nc2ncnc3cc(OC)c(OCCCN4CCOCC4)cc23)cc1
IC50 (A549 [1]): 10.3 µM
IC50 (SW480): 14.7 µM
IC50 (A-431): 13.9 µM
IC50 (NCI-H1975): 38.9 µM

C/C=C/c1ccc(Nc2ncnc3cc(OCCCN4CCOCC4)c(OC)cc23)cc1
IC50 (A549 [1]): 10.3 µM
IC50 (SW480): 11.6 µM
IC50 (A-431): 6.34 µM
IC50 (NCI-H1975): 10.8 µM

C/C=C/c1ccc(Nc2ncnc3cc(OCCN4CCOCC4)c(OC)cc23)cc1
IC50 (A549 [1]): 37.5 µM
IC50 (SW480): 27.6 µM
IC50 (A-431): 22.4 µM
IC50 (NCI-H1975): > 100 µM

C/C=C/c1ccc(Nc2ncnc3cc(OCCOC)c(OCCOC)cc23)cc1
IC50 (A549 [1]): 24.7 µM
IC50 (SW480): 43.6 µM
IC50 (A-431): 23.9 µM
IC50 (NCI-H1975): 27.7 µM

C/C=C/c1ccc(Nc2ncnc3ccc(OCCCN4CCOCC4)cc23)cc1
IC50 (A549 [1]): 17.4 µM
IC50 (SW480): 10.4 µM
IC50 (A-431): 12 µM
IC50 (NCI-H1975): 23.9 µM

C/C=C/c1ccc(Nc2ncnc3cc(OC)c(OCCN4CCOCC4)cc23)cc1
IC50 (A549 [1]): 26.5 µM
IC50 (SW480): 28.2 µM
IC50 (A-431): 47.1 µM
IC50 (NCI-H1975): > 100 µM

C/C=C/c1ccc(Nc2ncnc3cc4c(cc23)OCCO4)cc1
IC50 (A549 [1]): 38.2 µM
IC50 (SW480): 34 µM
IC50 (A-431): > 100 µM
IC50 (NCI-H1975): > 100 µM

C/C=C/c1ccc(Nc2ncnc3cc(OCCCN4CCOCC4)c(OCCCN4CCOCC4)cc23)cc1
Activity (A549 [2]): Non-Toxic
inhibition [3]: Active
inhibition [4]: Active
inhibition [5]: Active
inhibition [6]: Active
inhibition [7]: Active
Activity (A549 [8]): Non-Toxic
IC50 [9]: 0.0207 µM
inhibition [10]: Active
inhibition [11]: Active
inhibition [12]: inactive
inhibition [13]: Active
Activity (A549 [14]): Non-Toxic
inhibition [15]: Dose-dependent effect
inhibition [16]: Active
inhibition [17]: Dose-dependent effect
inhibition [18]: Dose-dependent effect
inhibition [19]: Active
inhibition [20]: Active
inhibition [21]: Active
inhibition [22]: Active

C/C=C/c1ccc(Nc2ncnc3cc(OCc4ccccc4)c(OCc4ccccc4)cc23)cc1
IC50 (A549 [1]): 36.5 µM
IC50 (SW480): 37 µM
IC50 (A-431): 28.1 µM
IC50 (NCI-H1975): 44.1 µM
